14 compounds from ChEMBL document CHEMBL1153621, “Regioselective reaction: synthesis, characterization and pharmacological studies of some new Mannich bases derived from 1,2,4-triazoles” (2009) can be followed below.

Holding throughout (assay type): functional
One assay concerns Bacillus subtilis. Kind of assay: Antibacterial activity against Bacillus subtilis after 16 to 18 hrs by serial dilution method. The gist of the method: (§1)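 MIC by serial dilution: compound dissolved in serially diluted DMF, a standard drop of prepared culture added to each dilution, incubated 16–18 h at 37 °C; MIC taken as the endpoint.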
The test system of a further assay is Candida albicans. Kind of assay: Antifungal activity against Candida albicans after 16 to 18 hrs by serial dilution method. The gist of the method:
as §1

The next assay concerns Escherichia coli. As to the kind of experiment: Antibacterial activity against Escherichia coli after 16 to 18 hrs by serial dilution method. The gist of the method:
as §1

For the next assay, the system named is Pseudomonas aeruginosa. Kind of assay: Antibacterial activity against Pseudomonas aeruginosa after 16 to 18 hrs by serial dilution method. The gist of the method: as §1
A further assay deals with Staphylococcus aureus. As to the kind of experiment: Antibacterial activity against Staphylococcus aureus after 16 to 18 hrs by serial dilution method. The gist of the method: as §1

In general, MIC refers to the least concentration at which growth counts as inhibited.

Values after ≈ are worked out from the molar mass of the structure shown.

For `CCCc1nn(CN2CCN(C)CC2)c(=S)n1/N=C/c1c[nH]nc1-c1ccc(Cl)cc1`, the MIC in the assay on Bacillus subtilis, with Candida albicans, against Escherichia coli, against Pseudomonas aeruginosa and with Staphylococcus aureus was 3 µg/mL (≈ 6.54 µM) each time.

`Cc1nn(CN2CCN(C)CC2)c(=S)n1/N=C/c1c[nH]nc1-c1ccccc1`: the MIC with Bacillus subtilis turned out to be 6 µg/mL (≈ 15.1 µM); in the assay with Candida albicans, 6 µg/mL (≈ 15.1 µM); with Escherichia coli, 12.5 µg/mL (≈ 31.5 µM); in the assay with Pseudomonas aeruginosa, 6 µg/mL (≈ 15.1 µM); against Staphylococcus aureus, 6 µg/mL (≈ 15.1 µM).

For `OC(Cn1cncn1)(Cn1cncn1)c1ccc(F)cc1F` [FLUCONAZOLE], it took 6 µg/mL (≈ 19.6 µM) to inhibit growth in the assay with Candida albicans (MIC).

On to `Cc1n[nH]cc1/C=N/n1c(-c2ccccc2)nn(CN2CCN(C)CC2)c1=S`, for which the MIC came to 12.5 µg/mL (≈ 31.5 µM) against Bacillus subtilis; 6 µg/mL (≈ 15.1 µM) with Candida albicans; 6 µg/mL (≈ 15.1 µM) against Escherichia coli; 12.5 µg/mL (≈ 31.5 µM) against Pseudomonas aeruginosa; 12.5 µg/mL (≈ 31.5 µM) against Staphylococcus aureus.

As to `COc1ccc(-c2n[nH]cc2/C=N/n2c(C)nn(CN3CCN(C)CC3)c2=S)cc1`, the MIC was determined as 6 µg/mL (≈ 14.1 µM) in the assay on Bacillus subtilis; 6 µg/mL (≈ 14.1 µM) against Candida albicans; 6 µg/mL (≈ 14.1 µM) against Escherichia coli; 1.5 µg/mL (≈ 3.52 µM) in the assay on Pseudomonas aeruginosa; 6 µg/mL (≈ 14.1 µM) in the assay on Staphylococcus aureus.

As to `Cc1n[nH]cc1/C=N/n1c(C)nn(CN2CCN(C)CC2)c1=S`, the minimal inhibitory concentration (MIC) in the assay on Bacillus subtilis was determined as 6 µg/mL (≈ 17.9 µM); in the assay with Candida albicans, 6 µg/mL (≈ 17.9 µM); with Escherichia coli it was 6 µg/mL (≈ 17.9 µM); against Pseudomonas aeruginosa, 6 µg/mL (≈ 17.9 µM); in the assay on Staphylococcus aureus it was 12.5 µg/mL (≈ 37.4 µM).

`CCCc1nn(CN2CCN(C)CC2)c(=S)n1/N=C/c1c[nH]nc1-c1ccc(OC)cc1`: the MIC against Bacillus subtilis stood at 12.5 µg/mL (≈ 27.5 µM); against Candida albicans, 6 µg/mL (≈ 13.2 µM); with Escherichia coli it was 12.5 µg/mL (≈ 27.5 µM); in the assay with Pseudomonas aeruginosa, 6 µg/mL (≈ 13.2 µM); with Staphylococcus aureus, 6 µg/mL (≈ 13.2 µM).

Consider `COc1ccc(-c2n[nH]cc2/C=N/n2c(-c3ccccc3)nn(CN3CCN(C)CC3)c2=S)cc1`, for which the MIC in the assay on Bacillus subtilis is 6 µg/mL (≈ 12.3 µM); against Candida albicans, 6 µg/mL (≈ 12.3 µM); in the assay with Escherichia coli it was 6 µg/mL (≈ 12.3 µM); with Pseudomonas aeruginosa, 3 µg/mL (≈ 6.14 µM); with Staphylococcus aureus, 6 µg/mL (≈ 12.3 µM).

`CN1CCN(Cn2nc(-c3ccccc3)n(/N=C/c3c[nH]nc3-c3ccccc3)c2=S)CC1`: the minimal inhibitory concentration (MIC) against Bacillus subtilis was 12.5 µg/mL (≈ 27.3 µM); against Candida albicans, 6 µg/mL (≈ 13.1 µM); with Escherichia coli, 6 µg/mL (≈ 13.1 µM); against Pseudomonas aeruginosa it was 6 µg/mL (≈ 13.1 µM); with Staphylococcus aureus, 6 µg/mL (≈ 13.1 µM).

As to `NC(=O)N/N=C/c1ccc([N+](=O)[O-])o1` [NITROFURAZONE], the minimum inhibitory concentration (MIC) with Bacillus subtilis was 12.5 µg/mL (≈ 63.1 µM); in the assay with Escherichia coli it was 6 µg/mL (≈ 30.3 µM); against Pseudomonas aeruginosa it was 12.5 µg/mL (≈ 63.1 µM); against Staphylococcus aureus, 12.5 µg/mL (≈ 63.1 µM).

As to `CCCc1nn(CN2CCN(C)CC2)c(=S)n1/N=C/c1c[nH]nc1-c1ccccc1`, the minimal inhibitory concentration (MIC) came out at 6 µg/mL (≈ 14.1 µM) in the assay on Bacillus subtilis; 6 µg/mL (≈ 14.1 µM) against Candida albicans; 12.5 µg/mL (≈ 29.4 µM) in the assay with Escherichia coli; 12.5 µg/mL (≈ 29.4 µM) in the assay with Pseudomonas aeruginosa; 6 µg/mL (≈ 14.1 µM) in the assay with Staphylococcus aureus.

For the compound `Cc1ccc(-c2n[nH]cc2/C=N/n2c(C)nn(CN3CCN(C)CC3)c2=S)cc1`, the minimal inhibitory concentration (MIC) in the assay on Bacillus subtilis was 6 µg/mL (≈ 14.6 µM); in the assay with Candida albicans, 6 µg/mL (≈ 14.6 µM); with Escherichia coli it was 6 µg/mL (≈ 14.6 µM); against Pseudomonas aeruginosa, 12.5 µg/mL (≈ 30.4 µM); against Staphylococcus aureus, 12.5 µg/mL (≈ 30.4 µM).

Regarding `Cc1ccc(-c2n[nH]cc2/C=N/n2c(-c3ccccc3)nn(CN3CCN(C)CC3)c2=S)cc1`, the MIC was determined as 12.5 µg/mL (≈ 26.4 µM) against Bacillus subtilis; 3 µg/mL (≈ 6.35 µM) against Candida albicans; 6 µg/mL (≈ 12.7 µM) in the assay on Escherichia coli; 3 µg/mL (≈ 6.35 µM) against Pseudomonas aeruginosa; 6 µg/mL (≈ 12.7 µM) against Staphylococcus aureus.

As for `CCCc1nn(CN2CCN(C)CC2)c(=S)n1/N=C/c1c[nH]nc1-c1ccc(C)cc1`, the MIC with Bacillus subtilis amounted to 12.5 µg/mL (≈ 28.5 µM); against Candida albicans, 6 µg/mL (≈ 13.7 µM); in the assay on Escherichia coli, 6 µg/mL (≈ 13.7 µM); against Pseudomonas aeruginosa it was 6 µg/mL (≈ 13.7 µM); in the assay on Staphylococcus aureus it was 6 µg/mL (≈ 13.7 µM).
